Data set [1] relates to Peritoneal macrophage. The experiment in a line: Antiinflammatory activity in BALB/c mouse peritoneal macrophages co-cultivated with splenocytes assessed as decrease in INF-gamma release at 30 uM after 48 hrs by flow cytometric analysis. In kind it is functional. The method in brief:
(§1)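 Peritoneal macrophages from BALB/c mice seeded at 1.5×10^5 cells/well; after 24 h, infected where applicable with L. infantum spleen-derived amastigotes at 1:10 (macrophage:amastigote). After 24 h, cocultured where applicable with splenocytes at 6:1. Compound added for 48 h. Supernatant cytokines quantified with an inflammatory cytometric bead array by flow cytometry. Sham-treated infected macrophages served as reference.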

Data set [2] concerns Leishmania infantum. The experiment in a line: Induction of plasma membrane permeability in Leishmania infantum MHOM/BR/1972/LD promastigote form assessed as increase in fluorescence intensity at 57 uM measured every 20 mins for 60 mins by SYTOX green dye based fluorimetric assay relative to control. Format: functional. In a few lines:
(§2)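 Late-growth-phase promastigotes (passage 7) washed in PBS, seeded at 2×10^6/well and loaded with 1 μM SYTOX Green for 15 min at 24 °C. Compound added; fluorescence (ex 485/em 520 nm) read every 20 min over 60 min. 0.1% Triton X-100 defined maximal permeabilization. Background, DMSO, untreated and cell-free controls included. Triplicates.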

In a further data set the test system is Trypanosoma cruzi. Put plainly: Antitrypanosomal activity against Trypanosoma cruzi Y trypomastigote forms infected in monkey LLC-MK2 cells assessed as reduction in parasite viability after 24 hrs by resazurin assay. The note with it: LLC-MK2, 24 h. In kind it is functional, cell-based. The method in brief: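 Y-strain trypomastigotes from LLC-MK2 cultures seeded at 1×10^6/well in RPMI-1640. Compounds up to 150 μM, 24 h at 37 °C, 5% CO2. Viability by resazurin (0.011% in PBS), read at 570 nm against drug-free and cell-free wells; 0.5% DMSO control. IC50 by sigmoidal dose-response curve fitting.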

Data set [3] in a line: Selectivity index, ratio of CC50 for mouse NCTC-929 cells to IC50 for Trypanosoma cruzi Y trypomastigote form infected in monkey LLC-MK2 cells. In kind it is functional.
Data set [4] in a line: Cytotoxicity against mouse NCTC-929 cells assessed as decrease in cell viability after 48 hrs by MTT assay. In kind it is toxicity. The method in brief: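 NCTC clone 929 murine cells seeded at 6×10^4/well. Compound up to 150 μM for 48 h at 37 °C, 5% CO2. Viability read by MTT. CC50 from sigmoidal dose-response; mean of at least two independent experiments.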
A general note: Tetrazolium assays rely on reduction of a dye to a coloured formazan, in cell work by metabolically active cells.

Data set [5] concerns Peritoneal macrophage. Put plainly: Antiinflammatory activity in BALB/c mouse peritoneal macrophages assessed as decrease in INF-gamma release at 30 uM after 48 hrs by flow cytometric analysis. In kind it is functional. In a few lines: as §1
In general terms: A flow cytometer gives signals particle by particle.

Data set [6] concerns Leishmania infantum. The experiment in a line: Induction of ROS generation in Leishmania infantum MHOM/BR/1972/LD promastigote form at 57 uM incubated for […] by H2DCF-DA probe based fluorimetric assay relative to sodium azide. Format: functional. In a few lines:
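Promastigotes (2 × 10^6/well) washed in HBSS and exposed to compound for 60 min, then loaded with 5 μM H2DCFDA for 15 min. Fluorescence read at ex 485/em 520 nm. Sodium azide (10 mM) served as positive control. Controls were compound background fluorescence, DMSO, untreated promastigotes and cell-free medium. Run in triplicate.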

For data set [7], the system named is Leishmania infantum. The experiment in a line: Induction of mitochondrial membrane potential loss in Leishmania infantum MHOM/BR/1972/LD promastigote form at 57 uM incubated for 60 mins by rhodamine-123 dye based fluorimetric assay. In kind it is functional. In a few lines:
(§3)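 Promastigotes (2×10^6/mL) in HBSS-glucose exposed to compound for 60 min at 25 °C. Rhodamine-123 (0.3 μg/mL) then added, cells washed and resuspended in HBSS-Glc, and fluorescence read at ex 485/em 520 nm. Sodium azide 10 mM as positive control; background, DMSO and untreated controls included. Triplicates.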

In data set [8] the test system is Peritoneal macrophage. The experiment in a line: Antiinflammatory activity in BALB/c mouse peritoneal macrophages assessed as decrease in MCP-1 release at 30 uM after 48 hrs by flow cytometric analysis. Format: functional. The method in brief: as §1
The test system of data set [9] is Peritoneal macrophage. The experiment in a line: Antiinflammatory activity in BALB/c mouse peritoneal macrophages infected with Leishmania infantum MHOM/BR/1972/LD amastigote form assessed as decrease in MCP-1 release at 30 uM after 48 hrs by flow cytometric analysis. Format: functional. In a few lines: as §1
In data set [10] the test system is Leishmania infantum. Put plainly: Antileishmanial activity against Leishmania infantum MHOM/BR/1972/LD promastigote forms […] assessed as reduction in parasite viability after 48 hrs by MTT assay. Format: functional. In a few lines:
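Late-growth-phase promastigotes (passage 5) seeded at 1×10^6/well in M-199. Compounds dissolved in DMSO, tested up to 100 μM, 48 h at 24 °C. Viability by MTT, OD 570 nm, against drug-free (100%) and cell-free blank wells; 0.5% DMSO control. IC50 from sigmoidal dose-response curves; ≥2 independent assays.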

Data set [11] concerns Leishmania infantum. Put plainly: Antileishmanial activity against Leishmania infantum MHOM/BR/1972/LD amastigote forms infected in BALB/c mouse peritoneal macrophages assessed as reduction in parasite viability after 120 hrs by giemsa staining based light microscopy. In kind it is functional. The method in brief: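 BALB/c peritoneal macrophages seeded at 1×10^5/well for 24 h, then infected with hamster spleen-derived amastigotes (1:10 macrophage:amastigote, 24 h, 37 °C, 5% CO2). Compound exposure for 120 h, highest 100 μM. Cells MeOH-fixed and Giemsa-stained; infected macrophages counted out of 400 cells. IC50 from sigmoidal dose-response; at least two independent assays.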

The subject of data set [12] is Peritoneal macrophage. The experiment in a line: Antiinflammatory activity in BALB/c mouse peritoneal macrophages infected with Leishmania infantum MHOM/BR/1972/LD amastigote form cocultivated with splenocytes assessed as decrease in MCP-1 release at 30 uM after 48 hrs by flow cytometric analysis. In kind it is functional. In a few lines: as §1
The subject of data set [13] is Peritoneal macrophage. The experiment in a line: Antiinflammatory activity in BALB/c mouse peritoneal macrophages co-cultivated with splenocytes assessed as decrease in MCP-1 release at 30 uM after 48 hrs by flow cytometric analysis. Format: functional. The method in brief:
as §1

A short description of data set [14]: Selectivity index, ratio of CC50 for mouse NCTC-929 cells to IC50 for Leishmania infantum MHOM/BR/1972/LD amastigote forms infected in BALB/c mouse macrophages. Format: functional.
Data set [15] relates to Peritoneal macrophage. The experiment in a line: Antiinflammatory activity in BALB/c mouse peritoneal macrophages infected with Leishmania infantum MHOM/BR/1972/LD amastigote form cocultivated with splenocytes assessed as decrease in INF-gamma release at 30 uM after 48 hrs by flow cytometric analysis. Format: functional. The method in brief:
as §1

Data set [16] concerns Splenocyte. Put plainly: Antiinflammatory activity in splenocytes (unknown origin) assessed as decrease in MCP1 release at 30 uM after 48 hrs by flow cytometric analysis. In kind it is functional, cell-based.
For data set [17], the system named is Peritoneal macrophage. Put plainly: Antiinflammatory activity in BALB/c mouse peritoneal macrophages infected with Leishmania infantum MHOM/BR/1972/LD amastigote form assessed as decrease in INF-gamma release at 30 uM after 48 hrs by flow cytometric analysis. In kind it is functional. In a few lines:
as §1

Data set [18] deals with Peritoneal macrophage. Put plainly: Antiinflammatory activity in BALB/c mouse peritoneal macrophages co-cultivated with splenocytes assessed as decrease in INF-gamma release at 15 uM after 48 hrs by flow cytometric analysis. Format: functional. The method in brief: as §1
In data set [19] the test system is Leishmania infantum. The experiment in a line: Induction of mitochondrial membrane potential loss in Leishmania infantum MHOM/BR/1972/LD promastigote form at 34 uM incubated for 60 mins by rhodamine-123 dye based fluorimetric assay. Format: functional. In a few lines: as §3
For data set [20], the system named is Peritoneal macrophage. The experiment in a line: Antiinflammatory activity in BALB/c mouse peritoneal macrophages infected with Leishmania infantum MHOM/BR/1972/LD amastigote form cocultivated with splenocytes assessed as decrease in INF-gamma release at 15 uM after 48 hrs by flow cytometric analysis. Format: functional. The method in brief:
as §1

Data set [21] concerns Leishmania infantum. Put plainly: Induction of plasma membrane permeability in Leishmania infantum MHOM/BR/1972/LD promastigote form assessed as increase in fluorescence intensity at 34 uM measured every 20 mins for 60 mins by SYTOX green dye based fluorimetric assay relative to control. Format: functional. The method in brief: as §2
Data set [22] relates to Splenocyte. The experiment in a line: Antiinflammatory activity in splenocytes (unknown origin) assessed as decrease in MCP1 release at 15 uM after 48 hrs by flow cytometric analysis. Format: functional, cell-based.
Data set [23] deals with Leishmania infantum. The experiment in a line: Induction of ROS generation in Leishmania infantum MHOM/BR/1972/LD promastigote form at 34 uM incubated for […] by H2DCF-DA probe based fluorimetric assay relative to untreated control. Format: functional. In a few lines: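 Promastigotes (2×10^6/well) washed in HBSS and exposed to compound for 60 min. H2DCFDA (5 μM) then added for 15 min. Fluorescence read at ex 485/em 520 nm. Sodium azide 10 mM as positive control; background, DMSO, untreated and cell-free controls included. Triplicates.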

Results on two compounds are retold here after ChEMBL document CHEMBL3868592, “Analogues of Marine Guanidine Alkaloids Are in Vitro Effective against Trypanosoma cruzi and Selectively Eliminate Leishmania (L.) infantum Intracellular Amastigotes” (J Nat Prod, 2016).

The structures appear in SMILES notation. Calls of active or inactive are those of the source. The calls are words filed in the database; no cut-off is given here.

A word on the IC50: it is the concentration needed to halve the response being measured. One may read the CC50 as the concentration at which the toxic effect on the cells reaches its halfway point.

Take `C[C@@H]1C[C@@H]2CC[C@@H]3C[C@H](CCCCOCc4ccccc4)NC(=[NH+]1)N32.F[B-](F)(F)F`: the result in the data set on Peritoneal macrophage [1], with Peritoneal macrophage [5], in the data set with Peritoneal macrophage [8], in the data set with Peritoneal macrophage [9], in the data set on Peritoneal macrophage [12] and with Peritoneal macrophage [13] was Active. Further, the outcome in the data set with Peritoneal macrophage [15], in the data set on Splenocyte [16] and in the data set on Peritoneal macrophage [17] was Active. In addition, the Activity in the data set with Leishmania infantum [2] turned out to be 25%; in the data set with Leishmania infantum [7], 70%. Moreover, the results for the IC50 with Trypanosoma cruzi, with Leishmania infantum [10] and in the data set with Leishmania infantum [11] were 41 µM, 57 µM and 5 µM, respectively. For the same compound, the “Ratio CC50/IC50” value is reported as 3 in [3] and 25 in [14]. In addition, the CC50 at 48 h in data set [4] turned out to be 138 µM. In addition, the “fold change (FC)” value in the data set on Leishmania infantum [6] turned out to be 3.
As to `F[B-](F)(F)F.c1ccc([C@@H]2C[C@@H]3CC[C@@H]4C[C@H](c5ccccc5)NC(=[NH+]2)N43)cc1`, the outcome with Peritoneal macrophage [18], in the data set with Peritoneal macrophage [20] and in the data set with Splenocyte [22] was Active. Moreover, the results for the IC50 in the data set with Trypanosoma cruzi, with Leishmania infantum [10] and in the data set on Leishmania infantum [11] were 9 µM, 34 µM and 2 µM, respectively. The “Ratio CC50/IC50” value in data set [3] amounted to 5; in data set [14] it was 20. The CC50 at 48 h in data set [4] turned out to be 45 µM. The Activity with Leishmania infantum [19] stood at 70%; in the data set with Leishmania infantum [21], 10%; in the data set with Leishmania infantum [23] it was 60%.
